Test results reported in article PMC8711093 (Nature, 2021).
Substitutions are numbered along the chain they refer to. Entries after “also recorded” stand apart in the source; their conditions may differ.

Assays:
dorsal horn neurons = assay: Spinal cord slice electrophysiology; type: cell-based, rat; conditions: for increase in eEPSC amplitude from baseline: reversal of the ADO tone; for sEPSC frequency and amplitude: nerve-injured rats, superfusion, reversed by DPCPX, n=8
In short: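 Parasagittal lumbar cord slices (340 μm) from PNL and sham Sprague-Dawley rats, 9-15 weeks, cut in ice-cold sucrose ACSF and superfused at 2 ml/min, 34°C. Whole-cell voltage clamp at −70 mV in lamina I-II neurons; Cs-based internal with QX-314. eEPSCs evoked by dorsal root stimulation (C and A fibre) with gabazine 10 μM and strychnine 0.5 μM. Test compound superfused after stable baseline, then 1 μM DPCPX.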

[1] = target: T1, human A1R expressed in CHO cells (Homo sapiens, UniProt P30542); type: cell-based
T1 sequence (P30542 1-326): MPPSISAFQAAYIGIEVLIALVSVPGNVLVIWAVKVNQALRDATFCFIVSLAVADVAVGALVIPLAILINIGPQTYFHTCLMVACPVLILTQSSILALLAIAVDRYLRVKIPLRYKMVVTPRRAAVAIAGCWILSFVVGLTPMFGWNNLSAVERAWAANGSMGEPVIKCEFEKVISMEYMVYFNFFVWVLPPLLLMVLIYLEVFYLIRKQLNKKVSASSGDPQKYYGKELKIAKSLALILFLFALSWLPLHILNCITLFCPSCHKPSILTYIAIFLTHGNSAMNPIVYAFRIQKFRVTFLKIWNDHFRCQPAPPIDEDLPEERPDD
In short: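 FlpIN-CHO cells stably expressing WT A1R, grown in DMEM with 20 mM HEPES, 5% FBS and hygromycin B; seeded at 20,000 cells/well overnight. At 37°C in HEPES-buffered saline with rolipram, pH 7.45: 30 min preincubation, 10 min test compound, then 3 μM forskolin ± increasing ADO for 30 min. Stopped with ice-cold ethanol; cAMP expressed as % of forskolin response.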

nerve-injured rats [2] = type: in vivo, rat; conditions: intrathecal
In short: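 Sciatic nerve partially ligated (one third to one half) under isoflurane; allodynia confirmed at day 14. Intrathecal catheters placed at day 12 in male and female Sprague-Dawley rats, 9-14 weeks. After baseline, blinded 10 μL dose (DMSO/saline 60:40) plus 25 μL saline flush. Von Frey filaments 0.52-14.8 g, up-down method, over a time course, including 1 h post-dose. n = 8-10; catheter placement checked with lignocaine.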

nerve-injured rats [3] = assay: Conditioned place preference; type: in vivo, rat; conditions: intrathecal; for time spent in the drug paired chamber: nerve-injured rats, n=8
In short: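 Male and female Sprague-Dawley rats, 10-16 weeks, with partial sciatic nerve ligation and lumbar intrathecal catheters. Three-chamber box; pre-conditioning began 10 days post-surgery, excluding rats spending >80% of time in one chamber. Vehicle (DMSO/saline 60:40 or saline) was paired with one chamber in the morning and intrathecal drug with the opposite chamber 4 h later, counterbalanced. Rats were recorded 15 min with free access 20 h later; n = 8/group; morphine positive control.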

rats = assay: Rotarod; type: in vivo, rat
rat atrial beat rate = assay: Isolated rat atrial experiments; conditions: isolated rat atria, concentration-response
[4] = Stability in human plasma; type: in vitro ADME
Stability in rat plasma = type: in vitro ADME
mutant A1R [5] = target: T2, mutant A1R (Homo sapiens, UniProt P30542, F275V); type: binding; conditions: F275^7.40V
T2 sequence (P30542 1-326 F275V): T1 sequence (P30542 1-326) with F275V

mutant A1R [6] = target: T3, mutant A1R (Homo sapiens, UniProt P30542, L242A/L245A); type: binding; conditions: alanine mutation of both L242^6.43 and L245^6.46
T3 sequence (P30542 1-326 L242A/L245A): T1 sequence (P30542 1-326) with L242A, L245A

mutant A1R [7] = target: T4, mutant A1R (Homo sapiens, UniProt P30542, L276A); type: binding; conditions: L276^7.41A
T4 sequence (P30542 1-326 L276A): T1 sequence (P30542 1-326) with L276A

mutant A1R [8] = target: T5, mutant A1R (Homo sapiens, UniProt P30542, M283V); type: binding; conditions: M283^7.48V
T5 sequence (P30542 1-326 M283V): T1 sequence (P30542 1-326) with M283V

mutant A1R [9] = target: T6, mutant A1R (Homo sapiens, UniProt P30542, S246A); type: binding; conditions: S246^6.47A
T6 sequence (P30542 1-326 S246A): T1 sequence (P30542 1-326) with S246A

mutant A1R [10] = type: binding, human; conditions: bulkier side chains at position 7.44 (G279^7.44)
[11] = target: T7, A1R alone reconstituted in rHDL (Homo sapiens, UniProt P30542); assay: [3H]DPCPX dissociation at A1R-rHDL particles, absence of G protein; type: binding; conditions: 30 μM MIPS521, SLV320 isotopic dilution
T7 sequence (P30542 1-326): T1 sequence (P30542 1-326)
In short: (§1)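 Purified A1R reconstituted into MSP1D1 nanodiscs (POPC:POPG 3:2; molar ratio 1:10:800) for 1 h at 4°C, then Bio-beads overnight; empty discs removed on anti-Flag resin. Particles ± Gi2 heterotrimer (1:50 molar) were equilibrated 1 h with 2 nM [3H]DPCPX ± 30 μM test compound. Dissociation started with excess SLV320, filtered on GF/C and counted. Fitted to mono-exponential decay; n = 3-5, duplicate.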

[12] = target: A1R-rHDL particles with Gi2 heterotrimeric protein (Homo sapiens, UniProt P30542); assay: [3H]DPCPX dissociation at A1R-rHDL particles with saturating Gi2; type: binding; conditions: 30 μM MIPS521; saturating concentration of Gi2; SLV320 isotopic dilution
In short: as §1

[13] = operational model, ADO, 3 μM forskolin
[14] = intrathecal, compared to vehicle controls, n=3-4

Chain of A1R-rHDL particles with Gi2 heterotrimeric protein (P62873 whole entry, one chain of several): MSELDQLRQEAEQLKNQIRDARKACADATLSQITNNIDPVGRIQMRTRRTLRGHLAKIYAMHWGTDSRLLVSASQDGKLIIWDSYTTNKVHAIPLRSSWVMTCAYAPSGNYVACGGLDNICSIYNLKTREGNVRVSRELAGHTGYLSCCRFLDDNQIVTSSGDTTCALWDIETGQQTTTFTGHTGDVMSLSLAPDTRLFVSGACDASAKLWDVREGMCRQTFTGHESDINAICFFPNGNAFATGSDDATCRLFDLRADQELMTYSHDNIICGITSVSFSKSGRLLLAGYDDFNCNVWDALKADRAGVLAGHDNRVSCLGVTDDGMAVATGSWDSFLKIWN
Chain of A1R-rHDL particles with Gi2 heterotrimeric protein (P59768 2-68, one chain of several, further chain): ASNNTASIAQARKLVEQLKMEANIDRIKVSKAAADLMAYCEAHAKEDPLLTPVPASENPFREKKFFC
Chain of A1R-rHDL particles with Gi2 heterotrimeric protein (P04899 2-355, one chain of several, further chain): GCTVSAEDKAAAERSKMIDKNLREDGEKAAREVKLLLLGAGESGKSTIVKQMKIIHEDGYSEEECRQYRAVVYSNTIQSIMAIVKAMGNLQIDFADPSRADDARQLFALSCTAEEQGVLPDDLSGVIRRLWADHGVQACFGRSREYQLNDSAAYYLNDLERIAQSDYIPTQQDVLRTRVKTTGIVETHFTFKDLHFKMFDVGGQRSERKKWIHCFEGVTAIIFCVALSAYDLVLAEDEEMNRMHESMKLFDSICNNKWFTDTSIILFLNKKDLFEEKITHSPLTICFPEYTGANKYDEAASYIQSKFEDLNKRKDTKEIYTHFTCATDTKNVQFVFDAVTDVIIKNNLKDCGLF

For `CCCn1c(=O)c2[nH]c(C3CCCC3)nc2n(CCC)c1=O` [DPCPX, reference compound], the “increase in eEPSC amplitude from baseline” value (dorsal horn neurons; nerve-injured animals) was 19.7 ± 6.1% and the “increase in eEPSC amplitude from baseline” value (dorsal horn neurons; sham controls) was 7.89 ± 2.7%.

For `Nc1scc(-c2cc(C(F)(F)F)cc(C(F)(F)F)c2)c1C(=O)c1ccc(Cl)cc1` [MIPS521], the “affinity for the A1R allosteric site, pKB” value ([1]; operational model of allosterism and agonism, ADO, 3 μM forskolin, n=3) was 4.95 ± 0.40, the “positive cooperativity with ADO, Log αβ” value [1, 13] was 1.81 ± 0.53 and the “direct allosteric agonism / signaling efficacy, Log τB” value ([1]; operational model, recombinant CHO cells) was 0.96 ± 0.34. The “sEPSC frequency and amplitude” value (dorsal horn neurons) was “reduced”, the “pEC50 for reducing eEPSCs” value (dorsal horn neurons; spinal cord from nerve-injured animals, n=4-12) was 6.9 ± 0.4 and the “mechanical hyperalgesia (paw withdrawal threshold)” value (nerve-injured rats [2]; compared with VCP171) was “reversed the mechanical hyperalgesia at lower concentrations than VCP171”. The “time spent in the drug paired chamber” value (nerve-injured rats [3]; 10 μg) was “increased the time nerve-injured rats spent in the drug paired chamber”, the spontaneous pain (nerve-injured rats [3]; lower dose than VCP171 (10 μg)) was “significantly reduced spontaneous pain” and the “rotarod latency to fall / motor function” value (rats; [14]) was “neither MIPS521 nor VCP171 affected motor function; also recorded: not significantly different to vehicle controls”. The “effect on rat atrial beat rate” value (rat atrial beat rate) was “minimal effect”, the stability in plasma ([4]; 4-hour incubation period) was “stable” and the stability in plasma (Stability in rat plasma; 4-hour incubation period) was “stable”. For the same molecule, the “change in PAM affinity (pKB) vs wild type” value (“change in PAM affinity (pKB)” for short) (mutant A1R [5]) was “decrease in affinity”, the “change in PAM affinity (pKB)” value (mutant A1R [6]) was “no effect on affinity” and the “change in binding cooperativity (log α) with NECA vs wild type” value (“change in binding cooperativity (log α)” for short) (mutant A1R [6]) was “significant decrease in PAM cooperativity”. For the same molecule, the “change in PAM affinity (pKB)” value (mutant A1R [7]) was “significantly decreased MIPS521 affinity”, the “change in PAM affinity (pKB)” value (mutant A1R [8]) was “significantly reduced the affinity” and the “change in PAM affinity (pKB)” value (mutant A1R [9]) was “significant decrease in both PAM affinity and cooperativity”. For the same molecule, the “change in binding cooperativity (log α)” value (mutant A1R [9]) was “significant decrease in both PAM affinity and cooperativity”, the “change in PAM affinity (pKB)” value (mutant A1R [10]) was “significant loss of both modulator affinity and cooperativity” and the “change in binding cooperativity (log α)” value (mutant A1R [10]) was “significant loss of both modulator affinity and cooperativity”. The “effect on dissociation of pre-equilibrated [3H]DPCPX” value [11] was “no effect” and the “effect on dissociation of pre-equilibrated [3H]DPCPX” value [12] was “even more profound retardation”.

With `Nc1scc(-c2cccc(C(F)(F)F)c2)c1C(=O)c1ccccc1` [VCP171, (2-amino-4-(3-(trifluoromethyl)phenyl)thiophen-3-yl)(phenyl)methanone] the Kb [1] was 3.16 µM, the “positive cooperativity with ADO, Log αβ” value [1, 13] was 0.76 ± 0.25 and the “sEPSC frequency and amplitude” value (dorsal horn neurons) was “reduced”. For the same molecule, the “allodynia (paw withdrawal threshold)” value (nerve-injured rats [2]; 30 μg) was “small reduction of allodynia”, the paw withdrawal threshold (nerve-injured rats [2]; 1-10 μg) was “no effect” and the spontaneous pain (nerve-injured rats [3]; 30 μg (highest dose)) was “reduced spontaneous pain”. The “time spent in the drug paired chamber” value (nerve-injured rats [3]; 30 μg) was “increased the time nerve-injured rats spent in the drug paired chamber”, the “rotarod latency to fall / motor function” value (rats; both, Sprague Dawley, rat, in vivo) was “neither MIPS521 nor VCP171 affected motor function” and the “rotarod latency to fall / motor function” value (rats; rat, in vivo) was “not significantly different to vehicle controls”. For the same molecule, the “time stable in plasma” value [4] was “at least 4 h” and the “time stable in plasma” value (Stability in rat plasma) was “at least 4 h”.

For `CN1CC[C@]23c4c5ccc(O)c4O[C@H]2[C@@H](O)C=C[C@H]3[C@H]1C5` [morphine, reference compound], the “time spent in the drug paired chamber” value (nerve-injured rats [3]; 10 μg) was “increased the time nerve-injured rats spent in the drug paired chamber” and the “rotarod latency to fall / motor function” value (rats; [14]) was “reduces rotarod latency to fall”.
